Measurements published in ChEMBL document CHEMBL4477207, “Discovery of Novel 3-Quinoline Carboxamides as Potent, Selective, and Orally Bioavailable Inhibitors of Ataxia Telangiectasia Mutated (ATM) Kinase” (J Med Chem, 2016).
Values after ≈ are worked out from the molar mass of the structure shown. Active and inactive are the calls of the source. The calls are words filed in the database; no cut-off is given here.

Tests used:
[1] = Volume of distribution at steady state in Han Wistar rat at 2 mg/kg, iv or 5 mg/kg, po; assay type: ADME, organism-based; conditions: in vivo, read-out: Vdss
[2] = Clearance in dog at 1 mg/kg, iv or 2 mg/kg, po; assay type: ADME, organism-based, Canis lupus familiaris; conditions: in vivo
[3] = Clearance in Han Wistar rat at 2 mg/kg, iv or 5 mg/kg, po; assay type: ADME, organism-based; conditions: in vivo
[4] = Thermodynamic solubility of the compound in 0.1M aqueous phosphate buffer at pH 7.4 after 24 hrs by LC-UV analysis; assay type: physicochemical; conditions: read-out: Therm_solubility
Method in brief: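 Solid samples equilibrated in 0.1 M aqueous phosphate buffer, pH 7.4, for 24 h at 25 °C.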

[5] = Apparent permeability from apical to basolateral side in human Caco2 cells; assay type: ADME, cell-based; conditions: Caco-2
[6] = Fraction unbound in human plasma by equilibrium dialysis method; assay type: ADME, cell-free
[7] = Fraction unbound in mouse plasma by equilibrium dialysis method; assay type: ADME, cell-free
[8] = Fraction unbound in rat plasma by equilibrium dialysis method; assay type: ADME, cell-free
[9] = Fraction unbound in dog plasma by equilibrium dialysis method; assay type: ADME, cell-free, Canis lupus familiaris
[10] = Intrinsic clearance in human hepatocytes assessed per million cells; assay type: ADME, cell-based, Hepatocyte; conditions: read-out: CLH
Method in brief: (§1)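 Intrinsic clearance measured in hepatocytes of each species, reported as µL/min/10⁶ cells.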

[11] = Intrinsic clearance in mouse hepatocytes assessed per million cells; assay type: ADME, cell-based, Hepatocyte; conditions: read-out: CLH; method in brief: as §1
[12] = Intrinsic clearance in rat hepatocytes assessed per million cells; assay type: ADME, cell-based, Hepatocyte; conditions: read-out: CLH; method in brief: as §1
[13] = Intrinsic clearance in dog hepatocytes assessed per million cells; assay type: ADME, cell-based, Canis lupus familiaris, Hepatocyte; conditions: read-out: CLH; method in brief: as §1
[14] = Volume of distribution at steady state in dog at 1 mg/kg, iv or 2 mg/kg, po; assay type: ADME, organism-based, Canis lupus familiaris; conditions: in vivo, read-out: Vdss
[15] = Oral bioavailability in Han Wistar rat at 5 mg/kg; assay type: ADME, organism-based; conditions: in vivo
[16] = Oral bioavailability in dog at 2 mg/kg; assay type: ADME, organism-based, Canis lupus familiaris; conditions: in vivo
[17] = AUC (0 to 24 hrs) in nude mouse at 50 mg/kg, po; assay type: ADME, organism-based; parameters: dose 50 mg/kg, time < 24 hr, route oral; conditions: in vivo
Method in brief: (§2)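 Nude mice, single oral dose of 50 mg/kg. Vehicle was either a propylene glycol aqueous solution or 10% DMSO:90% captisol solution.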

[18] = target: Serine/threonine-protein kinase mTOR (Homo sapiens, UniProt P42345); assay: Inhibition of C-terminal FLAG-tagged recombinant mTOR (1362 to 2549 residues) (unknown origin) using Biotin-Ahx-Lys-Lys-Ala-Asn-Gln-Val-Phe-Leu-Gly-Phe-Thr-Tyr-Val-Ala-Pro-Ser-Val-Leu-Glu-Ser-Val-Lys-Glu-NH2 as substrate after 90 mins by AlphaScreen assay
[19] = target: T1, DNA-dependent protein kinase catalytic subunit (Homo sapiens, UniProt P78527); assay: Inhibition of DNAPK (unknown origin) using p53-based peptide substrate preincubated for 5 min prior to ATP addition
[20] = target: T2, Phosphatidylinositol 4,5-bisphosphate 3-kinase catalytic subunit alpha isoform (Homo sapiens, UniProt P42336); assay: Inhibition of human recombinant PI3Kalpha using PIP2/ATP as substrate incubated for 20 mins followed by substrate addition by Kinase Glo reagent based luminescence assay
[21] = target: T3, Phosphatidylinositol 4,5-bisphosphate 3-kinase catalytic subunit beta isoform (Homo sapiens, UniProt P42338); assay: Inhibition of human recombinant PI3Kbeta using PIP2/ATP as substrate incubated for 20 mins followed by substrate addition by Kinase Glo reagent based luminescence assay
[22] = target: Phosphatidylinositol 4,5-bisphosphate 3-kinase catalytic subunit gamma isoform (Homo sapiens, UniProt P48736); assay: Inhibition of human recombinant PI3Kgamma using PIP2/ATP as substrate incubated for 20 mins followed by substrate addition by Kinase Glo reagent based luminescence assay
[23] = target: Glycogen synthase kinase-3 beta (Homo sapiens, UniProt P49841); assay: Inhibition of GSK3beta (unknown origin)
[24] = target: Vascular endothelial growth factor receptor 2 (Homo sapiens, UniProt P35968); assay: Inhibition of KDR (unknown origin)
[25] = target: T1, DNA-dependent protein kinase catalytic subunit; assay: Inhibition of DNAPK phosphorylation at Ser-2056 residue in human HT-29 cells; assay type: cell-based
[26] = target: Dual specificity protein kinase CLK1 (Homo sapiens) (UniProt P49759); assay: Inhibition of N-terminal His6-tagged recombinant human CLK1 (130-end residues) expressed in baculovirus infected Sf21 cells at 1 uM relative to control
[27] = target: Dual specificity protein kinase CLK4 (Homo sapiens) (UniProt Q9HAZ1); assay: Inhibition of recombinant human CLK4 at 1 uM
[28] = target: T4, Tyrosine-protein kinase Mer (Homo sapiens) (UniProt Q12866); assay: Inhibition of N-terminal GST-tagged recombinant human Mer (557 to 882 residues) expressed in baculovirus infected Sf21 cells using GGMEDIYFEFMGGKKK as substrate at 1 uM relative to control
T4 sequence (whole entry): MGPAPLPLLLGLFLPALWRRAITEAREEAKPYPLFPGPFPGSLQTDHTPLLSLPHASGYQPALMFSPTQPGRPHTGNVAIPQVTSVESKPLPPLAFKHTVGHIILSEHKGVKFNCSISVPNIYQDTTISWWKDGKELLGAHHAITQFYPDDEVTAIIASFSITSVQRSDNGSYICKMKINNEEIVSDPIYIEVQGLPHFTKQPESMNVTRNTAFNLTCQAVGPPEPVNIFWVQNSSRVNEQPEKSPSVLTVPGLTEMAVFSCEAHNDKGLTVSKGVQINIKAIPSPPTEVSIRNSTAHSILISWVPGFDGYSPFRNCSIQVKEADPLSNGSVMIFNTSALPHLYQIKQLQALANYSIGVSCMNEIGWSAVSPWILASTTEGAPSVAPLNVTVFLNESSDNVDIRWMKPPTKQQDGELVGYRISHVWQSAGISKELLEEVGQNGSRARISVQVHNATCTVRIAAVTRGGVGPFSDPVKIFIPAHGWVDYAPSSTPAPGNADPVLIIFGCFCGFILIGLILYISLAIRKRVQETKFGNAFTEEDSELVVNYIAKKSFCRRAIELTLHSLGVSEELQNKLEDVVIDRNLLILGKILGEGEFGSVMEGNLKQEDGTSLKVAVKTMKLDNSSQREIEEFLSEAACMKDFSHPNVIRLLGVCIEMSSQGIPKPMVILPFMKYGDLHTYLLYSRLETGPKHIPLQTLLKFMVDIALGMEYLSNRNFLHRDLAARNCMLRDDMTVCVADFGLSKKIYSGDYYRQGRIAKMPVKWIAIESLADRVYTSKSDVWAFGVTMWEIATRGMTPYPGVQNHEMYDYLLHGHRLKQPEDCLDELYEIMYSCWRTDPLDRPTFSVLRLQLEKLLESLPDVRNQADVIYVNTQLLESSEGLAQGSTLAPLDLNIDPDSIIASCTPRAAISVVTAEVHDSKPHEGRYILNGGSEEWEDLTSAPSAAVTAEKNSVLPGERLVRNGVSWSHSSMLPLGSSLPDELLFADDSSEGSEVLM

SW-620 = assay: Antitumor activity against human SW620 cells xenografted in immunocompromised athymic Swiss nude mouse assessed as tumor growth inhibition at 50 mg/kg bid administered via oral gavage for 3 days a week for 3 weeks regime after 24 hrs of topoisomerase-1 inhibitor irinotecan administration; assay type: functional, organism-based
[29] = target: T2, Phosphatidylinositol 4,5-bisphosphate 3-kinase catalytic subunit alpha isoform; assay: Inhibition of PI3Kalpha in human BT474 cells assessed as reduction in AKT phosphorylation at Thr-308 residue; assay type: cell-based
[30] = target: T3, Phosphatidylinositol 4,5-bisphosphate 3-kinase catalytic subunit beta isoform; assay: Inhibition of PI3Kbeta (unknown origin) by cell based assay
Mus musculus = assay: Time duration during which free plasma concentration stays above in-vitro ATM IC50 level in nude mouse at 50 mg/kg, po; assay type: ADME, organism-based; conditions: in vivo; method in brief: as §2
[31] = Cmax in nude mouse at 50 mg/kg, po; assay type: ADME, organism-based; parameters: dose 50 mg/kg, route oral; conditions: in vivo; method in brief: as §2
in vitro [32] = conditions: human, hepatocytes
in vitro [33] = conditions: rat, hepatocytes
physchem = conditions: octanol/buffer, pH 7.4
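Wherever logD is given: determined by the shake flask method.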

T3 sequence (P42338 whole entry, canonical isoform): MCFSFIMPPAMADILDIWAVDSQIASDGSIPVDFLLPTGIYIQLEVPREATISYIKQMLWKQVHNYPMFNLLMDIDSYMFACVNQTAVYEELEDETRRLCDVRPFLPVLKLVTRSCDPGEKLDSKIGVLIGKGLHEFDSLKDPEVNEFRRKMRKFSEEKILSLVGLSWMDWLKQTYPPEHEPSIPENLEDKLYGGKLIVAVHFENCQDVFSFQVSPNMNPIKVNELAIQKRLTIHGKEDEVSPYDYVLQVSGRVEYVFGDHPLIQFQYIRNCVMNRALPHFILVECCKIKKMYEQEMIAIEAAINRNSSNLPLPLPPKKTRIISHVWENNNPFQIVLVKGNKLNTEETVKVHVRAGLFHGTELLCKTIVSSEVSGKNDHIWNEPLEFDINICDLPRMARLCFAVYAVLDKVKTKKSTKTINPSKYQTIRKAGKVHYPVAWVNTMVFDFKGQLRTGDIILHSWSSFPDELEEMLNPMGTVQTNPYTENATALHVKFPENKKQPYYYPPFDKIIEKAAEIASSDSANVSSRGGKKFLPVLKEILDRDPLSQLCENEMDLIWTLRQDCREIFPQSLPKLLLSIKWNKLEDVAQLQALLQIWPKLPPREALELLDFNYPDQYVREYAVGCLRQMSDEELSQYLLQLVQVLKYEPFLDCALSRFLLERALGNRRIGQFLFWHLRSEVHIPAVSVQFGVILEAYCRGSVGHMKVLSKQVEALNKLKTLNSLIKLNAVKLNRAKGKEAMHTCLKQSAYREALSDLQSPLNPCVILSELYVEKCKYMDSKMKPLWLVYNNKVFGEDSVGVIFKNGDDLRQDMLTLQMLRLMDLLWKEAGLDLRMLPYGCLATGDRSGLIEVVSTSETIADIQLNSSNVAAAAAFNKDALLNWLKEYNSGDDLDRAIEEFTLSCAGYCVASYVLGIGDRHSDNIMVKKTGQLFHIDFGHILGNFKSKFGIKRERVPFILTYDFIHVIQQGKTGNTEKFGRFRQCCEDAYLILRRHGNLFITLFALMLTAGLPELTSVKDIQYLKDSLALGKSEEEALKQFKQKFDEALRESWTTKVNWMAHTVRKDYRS
T2 sequence (P42336 whole entry, canonical isoform): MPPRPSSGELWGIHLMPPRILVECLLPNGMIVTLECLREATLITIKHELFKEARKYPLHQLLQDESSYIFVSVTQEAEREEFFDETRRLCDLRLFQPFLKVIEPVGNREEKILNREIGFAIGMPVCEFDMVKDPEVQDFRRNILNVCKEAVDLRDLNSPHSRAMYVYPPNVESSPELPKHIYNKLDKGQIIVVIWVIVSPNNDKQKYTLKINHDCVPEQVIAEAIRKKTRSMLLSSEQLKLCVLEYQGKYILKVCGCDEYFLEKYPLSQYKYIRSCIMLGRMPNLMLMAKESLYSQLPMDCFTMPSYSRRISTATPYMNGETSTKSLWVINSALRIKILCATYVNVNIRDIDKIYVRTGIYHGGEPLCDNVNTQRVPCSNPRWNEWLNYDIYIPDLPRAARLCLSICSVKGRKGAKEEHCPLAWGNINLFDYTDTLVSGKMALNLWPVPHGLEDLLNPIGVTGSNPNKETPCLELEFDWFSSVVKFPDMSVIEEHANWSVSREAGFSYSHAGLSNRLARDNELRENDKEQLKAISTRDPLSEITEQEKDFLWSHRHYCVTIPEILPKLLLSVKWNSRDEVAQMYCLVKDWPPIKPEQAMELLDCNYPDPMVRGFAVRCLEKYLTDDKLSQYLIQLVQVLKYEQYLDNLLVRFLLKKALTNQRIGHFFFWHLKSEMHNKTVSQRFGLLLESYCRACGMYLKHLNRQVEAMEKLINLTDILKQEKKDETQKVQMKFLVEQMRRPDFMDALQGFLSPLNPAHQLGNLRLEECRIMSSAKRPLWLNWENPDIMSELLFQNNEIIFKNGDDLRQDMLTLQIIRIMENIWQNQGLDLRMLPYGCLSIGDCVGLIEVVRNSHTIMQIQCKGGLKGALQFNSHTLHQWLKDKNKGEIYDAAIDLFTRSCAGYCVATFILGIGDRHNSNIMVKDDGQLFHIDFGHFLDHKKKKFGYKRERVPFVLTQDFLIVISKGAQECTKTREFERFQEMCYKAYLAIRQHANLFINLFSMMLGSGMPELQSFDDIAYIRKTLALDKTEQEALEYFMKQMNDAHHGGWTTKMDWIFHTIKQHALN
Chain of Phosphatidylinositol 4,5-bisphosphate 3-kinase catalytic subunit gamma isoform (P48736 whole entry, canonical isoform): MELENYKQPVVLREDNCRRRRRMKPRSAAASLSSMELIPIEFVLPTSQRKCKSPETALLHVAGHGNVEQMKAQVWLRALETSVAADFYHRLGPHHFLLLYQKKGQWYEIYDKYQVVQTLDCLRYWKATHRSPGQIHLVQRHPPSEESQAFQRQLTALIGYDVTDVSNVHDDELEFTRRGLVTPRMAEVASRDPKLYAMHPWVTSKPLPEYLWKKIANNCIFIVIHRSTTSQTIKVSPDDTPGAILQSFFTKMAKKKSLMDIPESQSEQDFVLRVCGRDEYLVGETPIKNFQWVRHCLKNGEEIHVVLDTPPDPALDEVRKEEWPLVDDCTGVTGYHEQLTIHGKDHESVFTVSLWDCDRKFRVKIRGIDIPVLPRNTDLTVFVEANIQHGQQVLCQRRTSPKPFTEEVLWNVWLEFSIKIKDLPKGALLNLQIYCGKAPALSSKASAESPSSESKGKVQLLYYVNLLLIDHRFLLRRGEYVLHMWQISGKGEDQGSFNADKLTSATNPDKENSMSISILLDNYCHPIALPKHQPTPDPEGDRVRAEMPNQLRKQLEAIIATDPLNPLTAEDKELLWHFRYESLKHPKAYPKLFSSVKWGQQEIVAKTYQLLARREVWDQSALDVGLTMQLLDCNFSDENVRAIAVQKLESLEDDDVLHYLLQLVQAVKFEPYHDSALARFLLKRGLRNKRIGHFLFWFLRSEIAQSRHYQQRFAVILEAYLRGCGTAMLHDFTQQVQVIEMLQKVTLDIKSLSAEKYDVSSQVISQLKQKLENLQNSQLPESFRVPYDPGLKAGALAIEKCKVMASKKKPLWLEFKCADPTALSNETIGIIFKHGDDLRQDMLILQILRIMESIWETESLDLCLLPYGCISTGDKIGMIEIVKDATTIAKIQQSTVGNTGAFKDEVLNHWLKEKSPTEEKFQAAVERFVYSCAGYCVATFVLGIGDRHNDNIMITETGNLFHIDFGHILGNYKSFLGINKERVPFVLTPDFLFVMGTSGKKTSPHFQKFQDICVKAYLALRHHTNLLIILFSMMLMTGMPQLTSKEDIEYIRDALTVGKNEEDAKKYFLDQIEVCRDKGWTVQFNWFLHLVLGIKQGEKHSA
Chain of Dual specificity protein kinase CLK4 (Homo sapiens) (Q9HAZ1 whole entry, looked up, the tested form may be a part): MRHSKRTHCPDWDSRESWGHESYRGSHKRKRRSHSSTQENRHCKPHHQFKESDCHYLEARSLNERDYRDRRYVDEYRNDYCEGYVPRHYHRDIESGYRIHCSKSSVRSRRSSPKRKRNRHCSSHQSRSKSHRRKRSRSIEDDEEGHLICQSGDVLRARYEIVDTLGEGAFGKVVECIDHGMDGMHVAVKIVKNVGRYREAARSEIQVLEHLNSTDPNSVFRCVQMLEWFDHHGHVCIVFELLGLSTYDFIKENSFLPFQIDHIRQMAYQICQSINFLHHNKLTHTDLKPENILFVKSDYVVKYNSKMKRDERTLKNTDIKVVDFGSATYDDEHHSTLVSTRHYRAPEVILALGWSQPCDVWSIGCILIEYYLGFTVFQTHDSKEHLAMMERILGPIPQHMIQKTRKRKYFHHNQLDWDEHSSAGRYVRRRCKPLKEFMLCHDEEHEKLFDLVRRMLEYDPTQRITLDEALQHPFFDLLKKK
Chain of Glycogen synthase kinase-3 beta (P49841 whole entry): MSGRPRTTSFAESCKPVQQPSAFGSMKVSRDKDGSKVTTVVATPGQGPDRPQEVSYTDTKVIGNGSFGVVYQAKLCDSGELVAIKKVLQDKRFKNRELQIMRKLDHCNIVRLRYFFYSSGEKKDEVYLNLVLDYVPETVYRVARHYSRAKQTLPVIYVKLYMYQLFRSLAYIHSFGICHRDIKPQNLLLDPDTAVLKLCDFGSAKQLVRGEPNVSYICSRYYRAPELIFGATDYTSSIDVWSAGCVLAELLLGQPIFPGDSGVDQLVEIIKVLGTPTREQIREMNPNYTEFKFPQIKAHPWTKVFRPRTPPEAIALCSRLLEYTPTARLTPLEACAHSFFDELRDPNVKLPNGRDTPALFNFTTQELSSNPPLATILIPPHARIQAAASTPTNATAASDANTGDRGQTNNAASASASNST
Chain of Dual specificity protein kinase CLK1 (Homo sapiens) (P49759 whole entry, looked up): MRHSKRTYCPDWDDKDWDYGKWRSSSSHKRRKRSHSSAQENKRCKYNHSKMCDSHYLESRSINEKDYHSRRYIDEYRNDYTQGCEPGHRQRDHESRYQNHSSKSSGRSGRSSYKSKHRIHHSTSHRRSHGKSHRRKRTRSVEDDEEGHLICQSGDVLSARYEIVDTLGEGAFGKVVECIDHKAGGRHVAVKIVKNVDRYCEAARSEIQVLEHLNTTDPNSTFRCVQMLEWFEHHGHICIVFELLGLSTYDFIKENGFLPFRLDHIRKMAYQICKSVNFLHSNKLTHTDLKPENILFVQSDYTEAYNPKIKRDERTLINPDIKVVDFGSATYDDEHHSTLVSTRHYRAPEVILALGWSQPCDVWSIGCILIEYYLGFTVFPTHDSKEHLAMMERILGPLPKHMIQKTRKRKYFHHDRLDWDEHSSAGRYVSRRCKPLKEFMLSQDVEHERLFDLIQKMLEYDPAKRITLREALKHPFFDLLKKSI

Vd [1]: 1 L/kg
clearance [2]: 0.78 L/h/kg
clearance [3]: 0.78 L/h/kg
solubility thermodynamic at 24 h [4]: 69 µM (≈ 30 µg/mL)
Papp A→B [5]: 140 nm/s
fraction unbound [6]: 0.18
fraction unbound [7]: 0.17
fraction unbound [8]: 0.12
fraction unbound [9]: 0.18
hepatocyte CLint [10]: < 1.5 µL/min/1e6 cells
hepatocyte CLint [11]: 28 µL/min/1e6 cells
hepatocyte CLint [12]: 5.3 µL/min/1e6 cells
hepatocyte CLint [13]: 2 µL/min/1e6 cells
Vd [14]: 1.4 L/kg
bioavailability [15]: 29%
bioavailability [16]: 71%
AUC(0-t) at 24 h [17]: 33 µM·h
IC50 [18]: 1.48 µM
IC50 [19]: 0.37 µM
IC50 [20]: 0.445 µM
IC50 [21]: 12.8 µM
IC50 [22]: 7.1 µM
IC50 [23]: > 100 µM
IC50 [24]: 79 µM
IC50 [25]: > 30 µM
inhibition [26]: 57%
inhibition [27]: 55%
inhibition [28]: 56%
IC50 [29]: 18.8 µM
IC50 [30]: > 17.5 µM
Time (Mus musculus): 10 h
Cmax [31]: 17 µM
hepatocyte CLint at 1.5 h (in vitro [32]): < 1.5 µL/min/1e6 cells
hepatocyte CLint at 1.5 h (in vitro [33]): 5.3 µL/min/1e6 cells
logD (physchem): 2.7
SMILES: COCc1ccc(-c2cc3c(N[C@@H](C)c4ccn(C)n4)c(C(N)=O)cnc3cc2F)cn1
TGI (SW-620): Active
